# Measurements reported in ChEMBL document CHEMBL1208737, “Synthesis and in vitro evaluation of N-alkyl-3-hydroxy-3-(2-imino-3-methyl-5-oxoimidazolidin-4-yl)indolin-2-one analogs as potential anticancer agents” (2010).
# What was measured:
# Format in all cases: functional
# [1] = system: OVCAR-3; assay: Growth inhibition of human OVCAR-3 cells by sulforhodamine B assay; settings: read-out: LC50 (the source's name)
# Summary of the method: (§1)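 Five-dose response testing across a 57-line human tumour panel (leukemia, non-small cell lung, colon, CNS, melanoma, ovarian, renal, prostate, breast), done after a single-dose primary screen run per the NCI method. Effect plotted against log10 molar drug concentration for each cell line. GI50 is the concentration giving a 50% reduction in net protein increase versus control cells.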
# [2] = system: NCI-H226; assay: Growth inhibition of human NCI-H226 cells by sulforhodamine B assay; summary of the method: as §1
# [3] = system: T47D; assay: Growth inhibition of human T47D cells by sulforhodamine B assay
# Summary of the method: (§2)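 Part of a 57-line human tumour cell panel run at five doses. Growth effect was plotted against log10 molar drug concentration for each cell line. GI50 is the concentration giving a 50% reduction in net protein increase relative to untreated control cells, read from the dose-response curve.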
# [4] = system: SNB-75; assay: Growth inhibition of human SNB75 cells by sulforhodamine B assay; summary of the method: as §1
# [5] = system: NCI-H522; assay: Growth inhibition of human NCI-H522 cells by sulforhodamine B assay; summary of the method: as §1
# [6] = system: A498; assay: Growth inhibition of human A498 cells by sulforhodamine B assay; summary of the method: as §1
# [7] = Growth inhibition of human […] cells by sulforhodamine B assay; summary of the method: as §1
# [8] = system: PC-3; assay: Growth inhibition of human PC3 cells by sulforhodamine B assay; summary of the method: as §1
# [9] = system: SK-OV-3; assay: Growth inhibition of human SKOV3 cells by sulforhodamine B assay; summary of the method: as §1
# [10] = system: MOLT-4; assay: Growth inhibition of human MOLT4 cells by sulforhodamine B assay; summary of the method: as §1
# [11] = system: SN12C; assay: Growth inhibition of human SN12C cells by sulforhodamine B assay; summary of the method: as §1
# [12] = system: RXF 393; assay: Growth inhibition of human RXF393 cells by sulforhodamine B assay; summary of the method: as §1
# [13] = system: HCC 2998; assay: Growth inhibition of human HCC2998 cells by sulforhodamine B assay; summary of the method: as §1
# [14] = system: COLO 205; assay: Growth inhibition of human COLO205 cells by sulforhodamine B assay; summary of the method: as §1
# [15] = system: MCF7; assay: Growth inhibition of human MCF7 cells by sulforhodamine B assay; summary of the method: as §1
# [16] = system: SF-295; assay: Growth inhibition of human SF295 cells by sulforhodamine B assay; summary of the method: as §1
# [17] = system: K562; assay: Growth inhibition of human K562 cells by sulforhodamine B assay; summary of the method: as §1
# [18] = system: OVCAR-4; assay: Growth inhibition of human OVCAR4 cells by sulforhodamine B assay; summary of the method: as §1
# [19] = system: SF-539; assay: Growth inhibition of human SF539 cells by sulforhodamine B assay; summary of the method: as §1
# [20] = system: HCT-15; assay: Growth inhibition of human HCT15 cells by sulforhodamine B assay; summary of the method: as §1
# [21] = system: SF-268; assay: Growth inhibition of human SF268 cells by sulforhodamine B assay; summary of the method: as §1
# [22] = system: SK-MEL-28; assay: Growth inhibition of human SK-MEL-28 cells by sulforhodamine B assay; summary of the method: as §1
# [23] = system: CAKI-1; assay: Growth inhibition of human Caki1 cells by sulforhodamine B assay; summary of the method: as §1
# [24] = system: MDA-MB-435; assay: Growth inhibition of human MDA-MB-435 cells by sulforhodamine B assay; summary of the method: as §1
# [25] = system: UACC-62; assay: Growth inhibition of human UACC62 cells by sulforhodamine B assay; summary of the method: as §2
# [26] = system: DU-145; assay: Growth inhibition of human DU145 cells by sulforhodamine B assay; summary of the method: as §1
# [27] = system: SK-MEL-2; assay: Growth inhibition of human SK-MEL-2 cells by sulforhodamine B assay; summary of the method: as §1
# [28] = system: OVCAR-8; assay: Growth inhibition of human OVCAR8 cells by sulforhodamine B assay; summary of the method: as §1
# [29] = system: BT-549; assay: Growth inhibition of human BT549 cells by sulforhodamine B assay; summary of the method: as §1
# [30] = read-out: LC50 (the source's name)
smiles,measurement,setting,value
COc1ccc(CN2C(=O)C(O)(C3C(=O)NC(=N)N3C)c3ccccc32)cc1 (configuration not stated),CC50,[1],30.1 µM
same,GI50,[2],38.4 µM
same,CC50,[2]; [30],> 100 µM
same,GI50,[3],32 µM
same,LC50,[3],> 100 µM
same,GI50,[4],28.8 µM
same,CC50,[4]; [30],> 100 µM
same,GI50,[5],3.65 µM
same,LC50 (concentration killing 50% of cells),[5],> 100 µM
same,GI50,[6],> 100 µM
same,CC50,[6]; [30],> 100 µM
same,GI50,[7],2.87 µM
same,CC50,[7]; [30],> 100 µM
same,GI50,[8],46.9 µM
same,CC50,[8]; [30],> 100 µM
same,GI50,[9],45.5 µM
same,CC50,[9]; [30],> 100 µM
same,GI50,[10],4.79 µM
same,CC50,[10]; [30],> 100 µM
same,GI50,[11],> 100 µM
same,CC50,[11]; [30],> 100 µM
same,GI50,[12],7.4 µM
same,CC50,[12]; [30],> 100 µM
same,GI50,[13],12.8 µM
same,LC50,[13],63.9 µM
same,GI50,[14],19.9 µM
same,CC50,[14]; [30],> 100 µM
same,GI50,[15],6.93 µM
same,LC50 (concentration killing 50% of starting cells),[15],> 100 µM
same,GI50,[16],26 µM
same,CC50,[16]; [30],> 100 µM
same,GI50,[17],3.73 µM
same,CC50,[17]; [30],> 100 µM
same,GI50,[18],7.13 µM
same,CC50,[18]; [30],> 100 µM
same,GI50,[19],3.73 µM
same,CC50,[19]; [30],> 100 µM
same,GI50,[20],11.8 µM
same,LC50 (concentration killing 50% of starting cells),[20],> 100 µM
same,GI50,[21],5 µM
same,CC50,[21]; [30],> 100 µM
same,GI50,[22],36.9 µM
same,CC50,[22]; [30],> 100 µM
same,GI50,[23],53.9 µM
same,CC50,[23]; [30],> 100 µM
same,GI50,[24],10.6 µM
same,CC50,[24]; [30],> 100 µM
same,GI50,[25],27.7 µM
same,CC50,[25]; [30],> 100 µM
same,GI50,[26],21.4 µM
same,CC50,[26]; [30],> 100 µM
same,GI50,[27],95.2 µM
same,CC50,[27]; [30],> 100 µM
same,GI50,[28],3.52 µM
same,CC50,[28]; [30],> 100 µM
same,GI50,[29],8.45 µM
same,LC50,[29],97 µM
